Screens (PubChem BioAssay)
An excerpt weighted towards active compounds, which were near 7.2% of everything screened.
hDAT+cocaine = changed human dopamine transporter uptake under cocaine IC80; AID 449768; LLC-PK1 hDAT cells, [14C]-dopamine uptake with cocaine IC80; actives deviate in either direction; B-score at 10 µM; hit rate 1.3% among 110,000;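 active means Z score or B-score, a plate-position-corrected score, falls beyond the plate's 99.7% confidence bounds, in either direction; inactive means both scores lie inside the 99.7% bounds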;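 further: scored against the spread of the other compound wells on the same plate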
D1 allo mod = allosterically modulates the human D1 dopamine receptor; hit rate 5.9% among 58,000; B-score at 10 µM; HEK293 D1, CRE-luciferase, dopamine EC30 potentiation; actives deviate in either direction; P21728;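 active means luminescence count or its row- and column-corrected plate score outside the 99.7% band of the plate's sample wells, on either side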
BAP1 inh = human BAP1 deubiquitinase inhibition; calls only at 20 µM; recombinant BAP1, Ub-AMC hydrolysis fluorescence kinetic; stronger effect = lower value; hit rate 0.48% among 72,000; Q92560;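 active means activity remaining at or below 50% of control, provided the compound also passes the data quality filters; inactive means the rest, including low values that fail the filters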;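 further: 100% = DMSO wells rate and 0% = substrate alone blank rate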
M1 ag = M1 muscarinic receptor agonism; CHO-M1 cells, Fluo-4 calcium fluorescence, agonist mode; stronger effect = higher value; B-score at 10 µM; AID 626; hit rate 3% among 64,000;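 active means fluorescence rise, raw or as B-score row- and column-corrected plate score, outside the 99.7% band of its plate's samples, either direction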
M1 antag = M1 muscarinic receptor (rat) antagonism; P08482; AID 628; CHO-M1 cells, Fluo-4 calcium, ACh EC80 antagonist mode; stronger effect = lower value; B-score at 10 µM; hit rate 3.4% among 64,000;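 active means calcium fluorescence response, raw or row-and-column corrected B-score, differing from the plate sample mean either way at a set confidence level, mostly lower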
HEK293 NFkB inh = inhibitors of the PMA/ionomycin-induced NF-kB reporter in HEK293 cells; HEK-293 NF-kB luciferase reporter, luminescence; inhibition, % at 3 µM; hit rate 0.21% among 62,000; AID 465;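 active means inhibition above the mean of all tested compounds plus 3 SD, cut at about 40% in these data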;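 further: 0% = stimulated DMSO wells and 100% = 10 µM reference inhibitor 5653914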
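Material: HEK-293 cells with stable firefly luciferase reporter driven by four HIV NF-kB elements / Also added: PMA plus ionomycin mix as NF-kB-activating stimulus / Compound dosing: 3 µM once, 0.30% DMSO / Times: 1 h pretreatment, 16 h stimulation, 37 °C / Signal: luminescence / Evaluation: per-plate % inhibition versus controls / Benchmarks: DMSO and 10 µM reference inhibitor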
M1 ag confirm = confirmation of rat M1 muscarinic receptor agonists | shares compounds with M1 ag | fluorescence change (max-min) at 10 µM | hit rate 19% among 1,700 | AID 1488 | CHO-M1 cells, Fluo-4 calcium fluorescence, agonist mode; actives lie on both sides;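 active means fluorescence change differs from the solvent-only DMSO control mean at a set confidence level in both duplicate runs; inconclusive means differs from solvent-only control mean in just one of two runs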;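 further: an EC20 dose of acetylcholine follows compound addition during the same imaging run; raw fluorescence intensity difference in instrument units with no normalization to controls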
M4 ag counter = rat M4 muscarinic agonism, M1 counter-screen; shares compounds with M1 ag; CHO M4/Gqi5 cells, Fluo-4 calcium fluorescence, agonist mode; actives lie on both sides; fluorescence change (max-min) at 10 µM; hit rate 9% among 1,700; AID 1741;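 active means fluorescence change differing from the plate's solvent-only control wells at 99.7% confidence in both duplicates, whether higher or lower; inconclusive means differs from solvent controls in only one of two duplicates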
Target sequence (P08485 whole entry, looked up): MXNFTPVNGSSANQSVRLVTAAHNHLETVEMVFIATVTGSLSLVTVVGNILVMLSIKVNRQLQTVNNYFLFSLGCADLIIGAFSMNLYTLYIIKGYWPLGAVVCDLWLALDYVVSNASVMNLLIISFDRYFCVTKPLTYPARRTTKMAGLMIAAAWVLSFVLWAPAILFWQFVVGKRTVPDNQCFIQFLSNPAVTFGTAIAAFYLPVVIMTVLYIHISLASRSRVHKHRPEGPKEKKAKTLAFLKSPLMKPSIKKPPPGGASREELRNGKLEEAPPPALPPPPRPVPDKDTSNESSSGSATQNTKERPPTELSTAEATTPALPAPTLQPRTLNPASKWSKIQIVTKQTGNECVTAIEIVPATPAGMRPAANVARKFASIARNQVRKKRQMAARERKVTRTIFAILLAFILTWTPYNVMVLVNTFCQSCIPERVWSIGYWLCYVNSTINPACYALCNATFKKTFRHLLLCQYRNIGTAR
* = called active by the depositor; i = inactive; u = inconclusive; x = no result given.

SMILES	hDAT+cocaine	D1 allo mod	BAP1 inh	M1 ag	M1 antag	HEK293 NFkB inh	M1 ag confirm	M4 ag counter
Cc1ccc(S(=O)(=O)NCc2cn3c(C)csc3n2)cc1	-0.6	x	i	-0.077	1.7	14	x	x
O=C(NCCc1cccc(Cl)c1)c1cccnc1	-0.55	0.23	i	11*	-4.4*	4	-1.5	-21
Cn1c(C(=O)NC2CCCCC2)cc2c(=O)n(C)c3ccccc3c21	0.5	-0.45	i	3.8*	0.17	-5	u	u
Cc1ccc(S(=O)(=O)N2CCC(C(=O)N3CCCC(C(F)(F)F)C3)CC2)cc1 (centres undefined)	x	x	i	x	x	x	x	x
CCCN(CCC)CCNC(=O)c1cc2c(=O)n(C)c3ccccc3c2n1C	-0.17	0.67	i	0.33	-1.7	0	x	x
CCOC(=O)N1CCN(C(=O)CSc2nc3ccccc3c(=O)n2-c2ccccc2)CC1	0.45	-0.22	i	3.8*	0.53	8	u	u
Cc1ccc(-c2nc(Nc3ccccc3C)sc2C)cc1	x	x	i	x	x	x	x	x
Cc1ccc(-n2nc3cc(C)c(NC(=O)c4ccco4)cc3n2)cc1	x	x	i	x	x	x	x	x
O=C(O)c1ccc(O)c(O)c1	-0.49	x	x	x	x	x	x	x
CCCc1cc(=O)oc2cc3occ(C)c3cc12	-0.25	0.91	i	2.7*	-1.1	-3	-26	u
CCOc1ccccc1C(=O)Nc1ccc(C)cn1	x	x	i	x	x	x	x	x
N#Cc1c(-c2ccco2)cc(C2CC2)nc1N	0.27	x	i	0.28	0.3	x	x	x
COc1ccc(-n2nnc3c(SCc4ccccc4)ncnc32)cc1	-1.5	-0.5	i	2.8*	-0.36	8	-0.65	-22
O=c1c2ccccc2nc2n1CCN2Cc1ccc(Cl)cc1	-0.21	-2.6	i	5.6*	-1.8	8	u	-59
O=C(Nc1cccc(F)c1)c1cccc(Cl)c1	x	x	i	x	x	x	x	x
Cc1ccc(C(=O)N2CCN(S(C)(=O)=O)C2)cc1	-0.67	-0.4	i	4*	1.1	21	u	-60
c1cc2c(cc1-c1cnc3n1CCC3)OCCO2	0.11	-2.8	i	2.6*	-2.5	23	u	-61
COc1ccc(CCNc2oc(Cc3ccccc3)nc2C#N)cc1OC	0.75	0.79	i	6.5*	-0.39	15	-31*	u
O=C(CC1SC(=Nc2ccccc2)N(CCCO)C1=O)Nc1ccc(Cl)cc1 (centres undefined)	0.28	-0.64	x	4.4*	-0.89	10	-4.6	u
COc1ccc(Cl)cc1Nc1nc(N)nc(C(F)(F)F)n1	-0.22	x	x	x	x	x	x	x
COc1ccc(N2C(=O)CC(Sc3nc(C)c4c(n3)CCCC4)C2=O)cc1 (centres undefined)	-0.92	-0.97	i	2.2*	0.24	-9	-6	-13
COc1ccc(C2CC(c3ccccc3)n3nnnc3N2)cc1 (centres undefined)	-0.5	x	x	x	x	x	x	x
COc1cccc(NC=C2C(=O)OC3(CCCCC3)OC2=O)c1	-0.17	-0.15	x	2.7*	-0.46	14	-11	-44
CC(C)c1nnc(NC(=O)CCC(=O)N2CCN(C3CCCCC3)CC2)s1	0.02	-0.087	i	3.1*	-0.027	12	u	-8.6
Cc1n[nH]c(C)c1S(=O)(=O)N(CC(=O)NC1CCCC1)c1ccc(C(C)C)cc1	-0.59	-0.024	i	3.9*	-0.22	5	-19	-48
SMILES	hDAT+cocaine	D1 allo mod	BAP1 inh	M1 ag	M1 antag	HEK293 NFkB inh	M1 ag confirm	M4 ag counter
O=C(CCc1nc2ccccc2c(=O)[nH]1)N1CCN(C/C=C/c2ccccc2)CC1	2.7	0.065	i	9.4*	-0.84	13	31	-25
C=Cn1cccc1-c1cccs1	x	x	i	x	x	x	x	x
O=C(c1ccco1)N1CCN=C1SCc1ccccc1F	-0.56	0.78	i	-3.3*	1.1	14	-15	-29
Cc1cc(Cl)ccc1OCC(=O)NCCO	x	x	i	x	x	x	x	x
Cc1sc2ncnc(NCC3CCCO3)c2c1C (centres undefined)	-0.33	x	x	x	x	x	x	x
Cc1ccc(-c2nnc(N3CCN(c4ccccn4)CC3)c3ccccc23)cc1	0.76	-2.9	i	2*	-3.5*	13	u	-53
CC(C)n1c(N2CCN(CC(=O)Nc3ccc4c(c3)OCCO4)CC2)nc2ccccc21	3.1	0.072	i	4*	-1.2	10	-22*	u
O=C(NCc1ccco1)c1cccc2ccccc12	-0.81	-0.052	i	11*	0.84	2	-16	-41
CCOc1ccc2c(C)c(CC)c(=O)oc2c1I	x	x	i	x	x	x	x	x
CCC(=O)Nc1nc2n(n1)C(c1ccc(OC)cc1)C=C(c1ccccc1)N2 (centres undefined)	0.38	x	x	x	x	x	x	x
Cn1c(=O)[nH]c(=O)c2c1[nH]c(=S)n2C	x	x	i	x	x	x	x	x
CCOc1ccccc1-n1nnnc1SCC(=O)NC(=O)NCc1ccco1	1.8	-1.5	i	3.3*	-0.26	10	-6.2	-30
Cc1cc(-c2ccccc2)n(-c2cc(N3CCOCC3)ncn2)n1	x	x	i	x	x	x	x	x
CCc1ccc(S(=O)(=O)Nc2ccc(O)c3c(=O)cc(-c4ccccc4Cl)oc23)cc1	0.074	x	x	x	x	x	x	x
CCOC(=O)C1=C2SCCN2C(=O)C(C#N)C1(C)C (centres undefined)	-1.4	-0.44	x	3.5*	-0.19	12	-16	-14
CCCCOC(=O)C(C#N)c1nc2ccccc2nc1N1CCN(Cc2ccc3c(c2)OCO3)CC1 (centres undefined)	0.53	-2.2	i	14*	-0.23	15	31	6.1
COC(=O)c1ccc(CC(=O)c2ccc(O)cc2O)o1	-0.38	-2.2*	i	20*	0.13	3	37	11
Cc1cc(C(F)(F)F)nc(SCC(=O)NCc2cccc(C(F)(F)F)c2)n1	x	x	i	x	x	x	x	x
Cc1ccc(C(=O)Nc2ccc3c(c2)CCC3)o1	1.4	-3.5	x	0.31	0.45	-21	x	x
CCC(=O)N1CCc2cc(Br)cc(S(=O)(=O)N3CCN(c4ccccn4)CC3)c21	x	x	x	-0.33	-0.15	3	x	x
CCOC(=O)c1c(N=c2oc3cc(O)ccc3cc2C(N)=O)sc2c1CCCC2	x	x	i	x	x	x	x	x
